In brackets after ≈: the same amount, converted by molar mass. Activity calls are given as the source filed them. No cut-off for these calls is given here.

Here are results for seven molecules from ChEMBL document CHEMBL3588802, “Thiol activated prodrugs of sulfur dioxide (SO2) as MRSA inhibitors” (Bioorg Med Chem Lett, 2015).

In series [1] the test system is Staphylococcus aureus. Nature of the series: Antibacterial activity against methicillin-sensitive Staphylococcus aureus after 18 to 20 hrs by microbroth dilution method. Type of series: functional.
The next series has as its system Enterococcus faecalis. Briefly: Antibacterial activity against Enterococcus faecalis after 18 to 20 hrs by microbroth dilution method. Type of series: functional.
The next series has as its system Escherichia coli. Nature of the series: Antibacterial activity against Escherichia coli after 18 to 20 hrs by microbroth dilution method. Type of series: functional.
Series [2] concerns Staphylococcus aureus. Nature of the series: Antibacterial activity against methicillin-resistant Staphylococcus aureus after 18 to 20 hrs by microbroth dilution method. Type of series: functional.
Series [3] has as its system Staphylococcus aureus. Briefly: Induction of intracellular thiol depletion in Staphylococcus aureus after 60 mins by monobromobimane-based fluorescence assay relative to control.
In series [4] the test system is Staphylococcus aureus. Nature of the series: Induction of intracellular thiol depletion in Staphylococcus aureus after 60 mins by monobromobimane-based fluorescence assay relative to control. Type of series: functional, organism-based.
In series [5] the test system is Staphylococcus aureus. Briefly: Induction of intracellular oxidative species generation in methicillin-sensitive Staphylococcus aureus 29213 at 0.5 to 8 ug/ml after 1 hr by DCFH2-DA dye-based fluorescence assay. Type of series: functional, organism-based. The essentials:
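Intracellular oxidative species in S. aureus are read as fluorescence of 2,7-dichlorodihydrofluorescein-diacetate (DCFH2-DA) after exposure to compound.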

Series [6] can be described thus: Cytotoxicity against human A549 cells after 72 hrs by MTT assay. Type of series: cell-based.
The nature of series [7]: Selectivity index, ratio of GI50 for human A549 cells to MIC for Staphylococcus aureus. The essentials:
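Selectivity index calculated as GI50 in A549 lung carcinoma cells divided by MIC.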

Series [8] concerns Staphylococcus aureus. Briefly: Antibacterial activity against patient-derived methicillin-resistant Staphylococcus aureus 7419 after 18 to 20 hrs by microbroth dilution method. Type of series: functional. The essentials: (§1)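 Patient-derived MRSA clinical isolates from the Department of Microbiology, Nizam's Institute of Medical Sciences, Hyderabad. MIC determined by broth dilution.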

The subject of series [9] is Staphylococcus aureus. Nature of the series: Antibacterial activity against patient-derived methicillin-resistant Staphylococcus aureus B19506 after 18 to 20 hrs by microbroth dilution method. Type of series: functional. The essentials:
as §1

For series [10], the system named is Staphylococcus aureus. Briefly: Antibacterial activity against patient-derived methicillin-resistant Staphylococcus aureus 7425 after 18 to 20 hrs by microbroth dilution method. Type of series: functional. The essentials:
as §1

Series [11] relates to Staphylococcus aureus. Nature of the series: Antibacterial activity against patient-derived methicillin-resistant Staphylococcus aureus 7386 after 18 to 20 hrs by microbroth dilution method. Type of series: functional. An outline of the steps:
as §1

Series [12] has as its system Staphylococcus aureus. Nature of the series: Antibacterial activity against patient-derived methicillin-resistant Staphylococcus aureus K1 after 18 to 20 hrs by microbroth dilution method. Type of series: functional. An outline of the steps:
as §1

For `COc1ccc(CN(CCCN(Cc2ccccc2)S(=O)(=O)c2ccc([N+](=O)[O-])cc2[N+](=O)[O-])S(=O)(=O)c2ccc([N+](=O)[O-])cc2[N+](=O)[O-])c(OC)c1`, the MIC is more than 16 µg/mL in the series on Staphylococcus aureus [1], more than 32 µg/mL in the series on Enterococcus faecalis, more than 32 µg/mL against Escherichia coli and more than 32 µg/mL with Staphylococcus aureus [2]. In addition, the outcome in the series with Staphylococcus aureus [3] was inactive.
As for `C#CCN(CC)S(=O)(=O)c1ccc([N+](=O)[O-])cc1[N+](=O)[O-]`, the MIC was 16 µg/mL (≈ 51.1 µM) with Staphylococcus aureus [1], more than 32 µg/mL against Enterococcus faecalis, more than 32 µg/mL against Escherichia coli and 16 µg/mL (≈ 51.1 µM) in the series on Staphylococcus aureus [2]. In addition, the result in the series on Staphylococcus aureus [3] was inactive.
For `C#CCN(c1cccc(OC)c1)S(=O)(=O)c1ccc([N+](=O)[O-])cc1[N+](=O)[O-]`, the MIC in the series on Staphylococcus aureus [1] was 4 µg/mL (≈ 10.2 µM); in the series on Enterococcus faecalis, 8 µg/mL (≈ 20.4 µM); in the series with Escherichia coli it was more than 32 µg/mL; against Staphylococcus aureus [8], 4 µg/mL (≈ 10.2 µM); in the series on Staphylococcus aureus [9] it was 2 µg/mL (≈ 5.11 µM); with Staphylococcus aureus [10], 2 µg/mL (≈ 5.11 µM). Further, the figures for the minimal inhibitory concentration (MIC) with Staphylococcus aureus [11], with Staphylococcus aureus [12] and against Staphylococcus aureus [2] were 2 µg/mL (≈ 5.11 µM), 4 µg/mL (≈ 10.2 µM) and 4 µg/mL (≈ 10.2 µM), respectively. Also, in the series with Staphylococcus aureus [4], the Activity entry was “Dose-dependent effect”. Besides, the outcome with Staphylococcus aureus [5] was Active. Halving of growth in series [6] (GI50 at 72 h) required 27 µM. Besides, in [7], the “Selectivity Index” value was found to be 5.2.
`O=C(O)c1cn(C2CC2)c2cc(N3CCNCC3)c(F)cc2c1=O` [CIPROFLOXACIN]: the MIC is not above 0.00075 µg/mL against Escherichia coli; more than 4 µg/mL against Staphylococcus aureus [8]; 32 µg/mL (≈ 96.6 µM) in the series with Staphylococcus aureus [9]; more than 4 µg/mL in the series with Staphylococcus aureus [10]; more than 4 µg/mL in the series on Staphylococcus aureus [11]; 0.5 µg/mL (≈ 1.51 µM) in the series on Staphylococcus aureus [12]. Moreover, in the series on Staphylococcus aureus [2], inhibition of growth (MIC) required 0.25 µg/mL (≈ 0.754 µM).
As to `CCN1C(=O)C=CC1=O`, the outcome in the series on Staphylococcus aureus [3] was Active.
For `C[C@@H](O)[C@H]1C(=O)N2C(C(=O)O)=C(S[C@@H]3CN[C@H](C(=O)N(C)C)C3)[C@H](C)[C@H]12` [MEROPENEM], the MIC is 16 µg/mL (≈ 41.7 µM) against Staphylococcus aureus [8]; 1 µg/mL (≈ 2.61 µM) against Staphylococcus aureus [9]; 4 µg/mL (≈ 10.4 µM) against Staphylococcus aureus [10]; more than 32 µg/mL with Staphylococcus aureus [11]; 0.5 µg/mL (≈ 1.3 µM) against Staphylococcus aureus [12]; 16 µg/mL (≈ 41.7 µM) in the series on Staphylococcus aureus [2].
For the molecule `NC[C@H]1O[C@H](O[C@H]2[C@H](O)[C@@H](O[C@H]3O[C@H](CO)[C@@H](O)[C@H](N)[C@H]3O)[C@H](N)C[C@@H]2N)[C@H](N)C[C@@H]1O` [TOBRAMYCIN], the MIC in the series on Staphylococcus aureus [8] was more than 32 µg/mL; in the series on Staphylococcus aureus [9], more than 32 µg/mL; in the series with Staphylococcus aureus [10] it was 1 µg/mL (≈ 2.14 µM); with Staphylococcus aureus [11], more than 32 µg/mL; against Staphylococcus aureus [12], 8 µg/mL (≈ 17.1 µM); in the series on Staphylococcus aureus [2], more than 32 µg/mL.
